ChEMBL document CHEMBL1177770, “A rapid synthesis of lavendustin-mimetic small molecules by click fragment assembly” (Bioorg Med Chem Lett, 2010)

Columns and labels:
HCT-116 [1] = experiment: Growth inhibition of human HCT116 cells at 10 uM after 2 days by MTT assay; assay type: functional; settings: HCT-116, 48 h
CCRF-CEM [2] = experiment: Growth inhibition of human CCRF-CEM cells at 10 uM after 2 days by MTT assay; assay type: functional; settings: 48 h
HCT-116 [3] = experiment: Growth inhibition of human HCT116 cells after 2 days by MTT assay; assay type: functional; settings: HCT-116, 48 h
How it was run: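 HCT116 colorectal carcinoma cells from KCLB/ATCC were grown in RPMI 1640/DMEM with 10% heat-inactivated FBS at 37 °C and 5% CO₂. Cells were seeded at 5 × 10⁴ cells/ml and exposed in duplicate to a range of concentrations for two days. MTT dye was added for up to 4 h at 37 °C, formazan was solubilized overnight at room temperature, and A570 gave GI₅₀.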

CCRF-CEM [4] = experiment: Growth inhibition of human CCRF-CEM cells after 2 days by MTT assay; assay type: functional; settings: 48 h
HaCaT = experiment: Cytotoxicity against human HaCaT cells

Row | GI50 (HCT-116 [3]) | GI50 (CCRF-CEM [4]) | Compound | inhibition at 10 µM (HCT-116 [1]) | inhibition at 10 µM (CCRF-CEM [2]) | IC50 (HaCaT)
1 | 4.37 µM | 6.41 µM | COc1cc(OC)cc(-c2cn(-c3ccc(O)c(C(=O)Nc4cccc(C(F)(F)F)c4)c3)nn2)c1 | 62% | 73% | 
2 |  |  | COC(=O)c1cc(-n2cc(-c3ccc(OC)cc3)nn2)ccc1O | 6% | 16% | 
3 |  |  | COC(=O)c1cc(-n2cc(-c3ccccc3OC)nn2)ccc1O | 8% | 6% | 
4 |  |  | COC(=O)c1cc(-n2cc(-c3cccc(O)c3)nn2)ccc1O | 6% | 5% | 
5 | 13.6 µM | 22.9 µM | COc1ccc(OC)c(-c2cn(-c3ccc(O)c(C(=O)NCCc4ccc(F)cc4)c3)nn2)c1 | 44% | 35% | 
6 | > 100 µM | 22.8 µM | O=C(NCCc1ccc(F)cc1)c1cc(-n2cc(-c3cccc(O)c3)nn2)ccc1O |  | 35% | 
7 | 12.5 µM | > 100 µM | COc1ccc(-c2cn(-c3ccc(O)c(C(=O)NCCc4ccc(F)cc4)c3)nn2)cc1 | 62% | 21% | 
8 |  |  | COc1ccccc1-c1cn(-c2ccc(O)c(C(=O)NCCc3ccc(F)cc3)c2)nn1 | 23% | 11% | 
9 |  |  | O=C(OCCCc1ccccc1)c1cc(-n2cc(-c3cccc(O)c3)nn2)ccc1O | 11% | 9% | 
10 |  |  | COC(=O)c1cc(-n2cc(-c3cc(OC)cc(OC)c3)nn2)ccc1O | 3% | 3% | 
11 |  |  | COc1ccc(OC)c(-c2cn(-c3ccc(O)c(C(=O)O)c3)nn2)c1 |  | 9% | 
12 |  |  | COC(=O)c1cc(-n2cc(-c3cc(OC)ccc3OC)nn2)ccc1O | 6% | 3% | 
13 | > 100 µM | 13.9 µM | COC(=O)c1cc(-n2cc(-c3cc(O)ccc3O)nn2)ccc1O | 15% | 52% | 
14 |  |  | O=C(O)c1cc(-n2cc(-c3cccc(O)c3)nn2)ccc1O | 5% | 3% | 
15 |  |  | COc1ccc(-c2cn(-c3ccc(O)c(C(=O)O)c3)nn2)cc1 | 8% | 9% | 
16 |  |  | COc1ccccc1-c1cn(-c2ccc(O)c(C(=O)O)c2)nn1 | 4% | 9% | 
17 |  |  | O=C(NCCc1ccc(F)cc1)c1cc(-n2cc(-c3cc(O)ccc3O)nn2)ccc1O | 18% | 15% | 
18 |  |  | COc1ccc(-c2cn(-c3ccc(O)c(C(=O)Nc4cccc(C(F)(F)F)c4)c3)nn2)cc1 | 9% | 12% | 
19 |  |  | COc1ccc(OC)c(-c2cn(-c3ccc(O)c(C(=O)OCCCc4ccccc4)c3)nn2)c1 | 13% | 5% | 
20 | 20.4 µM | 0.93 µM | O=C(OCCCc1ccccc1)c1cc(-n2cc(-c3cc(O)ccc3O)nn2)ccc1O | 39% | 81% | 
21 | 16.1 µM | > 100 µM | COc1cc(OC)cc(-c2cn(-c3ccc(O)c(C(=O)NCCc4ccc(F)cc4)c3)nn2)c1 | 43% | 35% | 
22 | 12.9 µM | > 100 µM | COc1ccc(OC)c(-c2cn(-c3ccc(O)c(C(=O)Nc4cccc(C(F)(F)F)c4)c3)nn2)c1 | 46% | 15% | 
23 |  |  | O=C(Nc1cccc(C(F)(F)F)c1)c1cc(-n2cc(-c3cccc(O)c3)nn2)ccc1O | 25% | 13% | 
24 |  |  | COc1ccc(-c2cn(-c3ccc(O)c(C(=O)OCCCc4ccccc4)c3)nn2)cc1 | 12% | 5% | 
25 |  |  | COc1ccccc1-c1cn(-c2ccc(O)c(C(=O)OCCCc3ccccc3)c2)nn1 | 7% | 4% | 
26 |  |  | COc1cc(OC)cc(-c2cn(-c3ccc(O)c(C(=O)OCCCc4ccccc4)c3)nn2)c1 | 19% | 8% | 
27 |  |  | COc1cc(OC)cc(-c2cn(-c3ccc(O)c(C(=O)O)c3)nn2)c1 | 2% | 9% | 
28 | 7.92 µM | 10.5 µM | COc1ccccc1-c1cn(-c2ccc(O)c(C(=O)Nc3cccc(C(F)(F)F)c3)c2)nn1 | 61% | 65% | 
29 | 0.4 µM | 0.02 µM | COc1cccc2c1C(=O)c1c(O)c3c(c(O)c1C2=O)C[C@@](O)(C(=O)CO)C[C@@H]3O[C@H]1C[C@H](N)[C@H](O)[C@H](C)O1 [DOXORUBICIN] |  |  | 
30 |  |  | O=C(O)c1cc(NCc2cc(O)ccc2O)ccc1O [LAVENDUSTIN C] |  |  | > 100 µM
